Experimental data from different studies.
Lines come from different studies, so protocols differ.
Matrix: plasma

| SMILES | test system | conditions | endpoint | result |
| --- | --- | --- | --- | --- |
| CC(C)=CCC[C@](C)(O[C@@H]1O[C@H](CO)[C@@H](O)[C@H](O)[C@H]1O)[C@H]1CC[C@]2(C)[C@@H]1[C@H](O)C[C@@H]1[C@@]3(C)CC[C@H](O)C(C)(C)[C@@H]3CC[C@]12C | mouse | oral, 10 mg/kg | AUC(0-t) | 655 ng·h/mL |
| CCOC(=O)c1c(NC(=O)CNC(C)C)sc2c1CCCCC2 | male mouse | intraperitoneal, 100 mg/kg, single dose | AUC(0-t) | 19300 ng·h/mL |
| C[C@@H](O)[C@@H]1NC(=O)CNC(=O)[C@H](Cc2c[nH]cn2)NC(=O)[C@H](Cc2c[nH]c3ccccc23)NC(=O)[C@H](CC(N)=O)NC(=O)CNC(=O)C[C@@H](C(=O)N[C@@H](Cc2c[nH]c3ccccc23)C(=O)N[C@@H](Cc2ccccc2)C(=O)N[C@@H](Cc2ccccc2)C(=O)N[C@@H](CC(N)=O)C(=O)N[C@@H](Cc2ccc(O)cc2)C(=O)N[C@@H](Cc2ccc(O)cc2)C(=O)N[C@@H](Cc2c[nH]c3ccccc23)C(=O)O)NC(=O)[C@@H]2CCCN2C(=O)[C@H](CO)NC1=O | mouse | intravenous, 3 mg/kg | AUC(0-t) | 35100 ng·h/mL |
| O=C1CCC(N2Cc3c(ccc4c3OCC43CCN(Cc4ccccc4)CC3)C2=O)C(=O)N1 (stereo not drawn) | male CD-1 mouse | oral, 3 mg/kg | AUC(0-inf) | 1340 ng·h/mL |
| N=C(N)NCCC[C@H](NC(=O)[C@H](Cc1ccccc1)NC(=O)[C@H](CCC(N)=O)NC(=O)OCc1ccccc1)C(=O)c1nccs1 | female C57BL/6 mouse | intravenous, 5 mg/kg | AUC(0-t) | 1180 ng·h/mL |
| COc1cc(C(=O)c2nc(-c3cccc4[nH]ccc34)c[nH]2)cc(OC)c1OC | male CD-1 mouse | intraperitoneal, 15 mg/kg | AUC(0-t) | 1510 ng·h/mL |
| CC(C)[C@]12O[C@H]1[C@@H]1O[C@]13[C@]1(O[C@H]1C[C@H]1C4=C(CC[C@@]13C)C(=O)OC4)[C@@H]2O | SCID mouse | intravenous, 0.6 mg/kg | AUC(0-inf) | 619 ng·h/mL |
| CC[C@H](C)[C@H](NC(=O)[C@H](Cc1ccccc1)NC(=O)[C@H](CCC(=O)O)NC(=O)[C@H](CCCCN)NC(=O)[C@H](C)NC(=O)[C@H](C)NC(=O)[C@H](CCC(N)=O)NC(=O)CNC(=O)[C@H](CCC(=O)O)NC(=O)[C@H](CC(C)C)NC(=O)[C@H](Cc1ccc(O)cc1)NC(=O)[C@H](CO)NC(=O)[C@H](CO)NC(=O)[C@@H](NC(=O)[C@H](CC(=O)O)NC(=O)[C@H](CO)NC(=O)[C@@H](NC(=O)[C@H](Cc1ccccc1)NC(=O)[C@@H](NC(=O)CNC(=O)[C@H](CCC(=O)O)NC(=O)[C@H](C)NC(=O)N(N)Cc1c[nH]cn1)[C@@H](C)O)[C@@H](C)O)C(C)C)C(=O)N[C@@H](C)C(=O)N[C@@H](Cc1c[nH]c2ccccc12)C(=O)N[C@@H](CC(C)C)C(=O)N[C@H](C(=O)N[C@@H](CCCNC(=N)N)C(=O)NCC(=O)N[C@@H](CCCNC(=N)N)C(=O)NCC(=O)O)C(C)C | male CD-1 mouse | intravenous, 1 mg/kg, single dose | AUC(0-t) | 2390 ng·h/mL |
| CN(C)C1(CNC(=O)c2ccc3c(c2)CCN3C(=O)c2ccccc2)CCOCC1 | male CD-1 mouse | intraperitoneal, 30 mg/kg | AUC(0-inf) | 246 ng·h/mL |
